These results are taken from ChEMBL document CHEMBL3593164, “Rational Design and Synthesis of Thioridazine Analogues as Enhancers of the Antituberculosis Therapy” (J Med Chem, 2015).

Assay [1] deals with Mycobacterium tuberculosis. The assay is described as follows: Inhibition of multidrug resistance efflux pump in Mycobacterium tuberculosis H37Rv assessed as isoniazid MIC at 8 ug/ml after 7 days by two-dimensional broth microdilution checkerboard assay. The conditions noted are these: 168 h. (In general: Dilution methods test growth across graded concentrations, often in twofold steps.)

In assay [2] the test system is Mycobacterium tuberculosis. The assay is described as follows: Inhibition of multidrug resistance efflux pump in Mycobacterium tuberculosis H37Rv assessed as reduction in amikacin MIC at 256 ug/ml after 7 days by two-dimensional broth microdilution checkerboard assay. In a few lines: (§1)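 M. tuberculosis H37Rv two-dimensional broth microdilution checkerboard. MICs of INH, RIF, AMK, OFX or EtBr were determined without and with graded sub-inhibitory compound concentrations, starting at ½ MIC. Where MIC was undeterminable, the highest concentration still permitting growth was taken as ½ MIC. FIC = MIC of antibacterial in combination / MIC alone. FIC ≤0.25 was scored as synergism and ≥2 as antagonism.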

Assay [3] has as its system Mycobacterium tuberculosis. The assay can be described thus: Inhibition of multidrug resistance efflux pump in Mycobacterium tuberculosis H37Rv assessed as ofloxacin MIC at 256 ug/ml after 7 days by two-dimensional broth microdilution checkerboard assay. To be noted: 168 h. In a few lines: as §1
Assay [4] has as its system Mycobacterium tuberculosis. The assay can be described thus: Inhibition of multidrug resistance efflux pump in Mycobacterium tuberculosis H37Rv assessed as isoniazid MIC at 128 ug/ml after 7 days by two-dimensional broth microdilution checkerboard assay. To be noted: 168 h.
Assay [5] has as its system Mycobacterium tuberculosis. The assay is described as follows: Inhibition of multidrug resistance efflux pump in Mycobacterium tuberculosis H37Rv assessed as isoniazid MIC at 32 ug/ml after 7 days by two-dimensional broth microdilution checkerboard assay. To be noted: 168 h.
Assay [6] concerns Mycobacterium tuberculosis. The assay can be described thus: Inhibition of multidrug resistance efflux pump in Mycobacterium tuberculosis H37Rv assessed as amikacin MIC at 4 ug/ml after 7 days by two-dimensional broth microdilution checkerboard assay. To be noted: 168 h.
For assay [7], the system named is Mycobacterium tuberculosis. The assay is described as follows: Inhibition of multidrug resistance efflux pump in Mycobacterium tuberculosis H37Rv assessed as reduction in ethidium bromide MIC at 256 ug/ml after 7 days by two-dimensional broth microdilution checkerboard assay. Summed up:
as §1

Assay [8] has as its system Mycobacterium tuberculosis. The assay can be described thus: Inhibition of multidrug resistance efflux pump in Mycobacterium tuberculosis H37Rv using ethidium bromide as substrate assessed as relative final fluorescence at 1/2 MIC by real-time fluorometry.
Assay [9] has as its system Mycobacterium tuberculosis. The assay is described as follows: Inhibition of multidrug resistance efflux pump in Mycobacterium tuberculosis H37Rv assessed as rifampin MIC at 64 ug/ml after 7 days by two-dimensional broth microdilution checkerboard assay. To be noted: 168 h.
For assay [10], the system named is Mycobacterium tuberculosis. The assay is described as follows: Inhibition of multidrug resistance efflux pump in Mycobacterium tuberculosis H37Rv assessed as reduction in ofloxacin MIC at 256 ug/ml after 7 days by two-dimensional broth microdilution checkerboard assay. Summed up: as §1
Assay [11] deals with Mycobacterium tuberculosis. The assay can be described thus: Inhibition of multidrug resistance efflux pump in Mycobacterium tuberculosis H37Rv assessed as reduction in isoniazid MIC at 256 ug/ml after 7 days by two-dimensional broth microdilution checkerboard assay. Summed up: as §1
Assay [12] deals with Mycobacterium tuberculosis. The assay is described as follows: Inhibition of multidrug resistance efflux pump in Mycobacterium tuberculosis H37Rv assessed as ethidium bromide MIC at 0.23 ug/ml after 7 days by two-dimensional broth microdilution checkerboard assay. To be noted: 168 h. In a few lines:
(§2)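 M. tuberculosis H37Rv ATCC27294. MICs of INH, RIF, AMK, OFX and EtBr were determined alone and with sub-inhibitory concentrations of test compound by two-dimensional broth microdilution checkerboard. Where a compound's MIC was not determinable, the highest concentration still allowing growth was taken as ½ MIC. FIC = MIC in combination / MIC alone. FIC ≤0.25 was scored as synergism and ≥2 as antagonism.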

Assay [13] concerns Mycobacterium tuberculosis. The assay can be described thus: Inhibition of multidrug resistance efflux pump in Mycobacterium tuberculosis H37Rv assessed as amikacin MIC at 7.5 ug/ml after 7 days by two-dimensional broth microdilution checkerboard assay. To be noted: 168 h. Summed up: as §1
The subject of assay [14] is Mycobacterium tuberculosis. The assay can be described thus: Inhibition of multidrug resistance efflux pump in Mycobacterium tuberculosis H37Rv assessed as isoniazid MIC at 0.47 ug/ml after 7 days by two-dimensional broth microdilution checkerboard assay. To be noted: 168 h. Summed up:
as §2

Assay [15] concerns Mycobacterium tuberculosis. The assay can be described thus: Inhibition of multidrug resistance efflux pump in Mycobacterium tuberculosis H37Rv assessed as rifampin MIC at 0.23 ug/ml after 7 days by two-dimensional broth microdilution checkerboard assay. To be noted: 168 h. Summed up:
as §2

For assay [16], the system named is Mycobacterium tuberculosis. The assay can be described thus: Inhibition of multidrug resistance efflux pump in Mycobacterium tuberculosis H37Rv assessed as reduction in amikacin MIC at 7.5 ug/ml after 7 days by two-dimensional broth microdilution checkerboard assay. Summed up: as §1
Assay [17] deals with Mycobacterium tuberculosis. The assay is described as follows: Inhibition of multidrug resistance efflux pump in Mycobacterium tuberculosis H37Rv assessed as amikacin MIC at 0.47 ug/ml after 7 days by two-dimensional broth microdilution checkerboard assay. The conditions noted are these: 168 h. In a few lines:
as §2

Assay [18] concerns Mycobacterium tuberculosis. The assay is described as follows: Inhibition of multidrug resistance efflux pump in Mycobacterium tuberculosis H37Rv assessed as amikacin MIC at 3.75 ug/ml after 7 days by two-dimensional broth microdilution checkerboard assay. To be noted: 168 h. Summed up:
as §2

The test system of assay [19] is Mycobacterium tuberculosis. The assay can be described thus: Inhibition of multidrug resistance efflux pump in Mycobacterium tuberculosis H37Rv assessed as ofloxacin MIC at 0.94 ug/ml after 7 days by two-dimensional broth microdilution checkerboard assay. To be noted: 168 h. Summed up:
as §2

Assay [20] concerns Mycobacterium tuberculosis. The assay is described as follows: Inhibition of multidrug resistance efflux pump in Mycobacterium tuberculosis H37Rv assessed as reduction in rifampin MIC at 64 ug/ml after 7 days by two-dimensional broth microdilution checkerboard assay.
Assay [21] concerns Mycobacterium tuberculosis. The assay can be described thus: Inhibition of multidrug resistance efflux pump in Mycobacterium tuberculosis H37Rv assessed as reduction in amikacin MIC at 64 ug/ml after 7 days by two-dimensional broth microdilution checkerboard assay. In a few lines:
as §1

Assay [22] deals with Mycobacterium tuberculosis. The assay can be described thus: Inhibition of multidrug resistance efflux pump in Mycobacterium tuberculosis H37Rv assessed as reduction in rifampin MIC at 8 ug/ml after 7 days by two-dimensional broth microdilution checkerboard assay. Summed up:
as §1

Assay [23] deals with Mycobacterium tuberculosis. The assay is described as follows: Inhibition of multidrug resistance efflux pump in Mycobacterium tuberculosis H37Rv assessed as reduction in rifampin MIC at 128 ug/ml after 7 days by two-dimensional broth microdilution checkerboard assay.
Assay [24] relates to Mycobacterium tuberculosis. The assay can be described thus: Inhibition of multidrug resistance efflux pump in Mycobacterium tuberculosis H37Rv assessed as reduction in ofloxacin MIC at 64 ug/ml after 7 days by two-dimensional broth microdilution checkerboard assay. Summed up: as §1
Assay [25] has as its system Mycobacterium tuberculosis. The assay can be described thus: Inhibition of multidrug resistance efflux pump in Mycobacterium tuberculosis H37Rv assessed as reduction in ofloxacin MIC at 128 ug/ml after 7 days by two-dimensional broth microdilution checkerboard assay.
For assay [26], the system named is Mycobacterium tuberculosis. The assay is described as follows: Inhibition of multidrug resistance efflux pump in Mycobacterium tuberculosis H37Rv assessed as reduction in ethidium bromide MIC at 64 ug/ml after 7 days by two-dimensional broth microdilution checkerboard assay.
Assay [27] deals with Mycobacterium tuberculosis. The assay can be described thus: Inhibition of multidrug resistance efflux pump in Mycobacterium tuberculosis H37Rv assessed as reduction in rifampin MIC at 16 ug/ml after 7 days by two-dimensional broth microdilution checkerboard assay. In a few lines:
as §1

Assay [28] concerns Mycobacterium tuberculosis. The assay can be described thus: Inhibition of multidrug resistance efflux pump in Mycobacterium tuberculosis H37Rv assessed as ofloxacin MIC at 1 ug/ml after 7 days by two-dimensional broth microdilution checkerboard assay. The conditions noted are these: 168 h. Summed up:
as §1

Assay [29] concerns Mycobacterium tuberculosis. The assay can be described thus: Inhibition of multidrug resistance efflux pump in Mycobacterium tuberculosis H37Rv assessed as ofloxacin MIC at 2 ug/ml after 7 days by two-dimensional broth microdilution checkerboard assay. The conditions noted are these: 168 h.
For assay [30], the system named is Mycobacterium tuberculosis. The assay can be described thus: Inhibition of multidrug resistance efflux pump in Mycobacterium tuberculosis H37Rv assessed as ethidium bromide MIC at 1 ug/ml after 7 days by two-dimensional broth microdilution checkerboard assay. The conditions noted are these: 168 h. In a few lines:
as §1

Assay [31] concerns Mycobacterium tuberculosis. The assay is described as follows: Inhibition of multidrug resistance efflux pump in Mycobacterium tuberculosis H37Rv assessed as isoniazid MIC at 2 ug/ml after 7 days by two-dimensional broth microdilution checkerboard assay. The conditions noted are these: 168 h.

With `CN1CCCCC1CCn1cnc2ccccc21` (racemic), the MIC (as a rule, the least concentration at which growth counts as inhibited) in assay [1] is 0.1 µg/mL; in assay [3], below 0.0156 µg/mL; in [4], 0.1 µg/mL; in assay [5], 0.1 µg/mL; in [6], 1 µg/mL; in assay [9] it was 0.5 µg/mL. The “fold change (FC)” value in assay [2] is above 128; in assay [7], above 64; in assay [10] it was above 128; in [11] it was above 128. The RFU in assay [8] came to 1.

On to `CSc1ccc2c(c1)N(CCC1CCCCN1C)c1ccccc1S2` (stereo not drawn) [THIORIDAZINE], for which the MIC is 6.25 µg/mL in [12]; below 0.0156 µg/mL in assay [13]; 0.1 µg/mL in [14]; 1 µg/mL in assay [15]; 1 µg/mL in [17]; 1 µg/mL in [18]. In assay [19], the MIC is 1 µg/mL. The RFU in assay [8] came out at 0.27. For the same molecule, the “fold change (FC)” value in assay [16] was above 128.

As to `CN1CCCCC1CCn1ccc2ccc(Br)cc21` (racemic), the “fold change (FC)” value in assay [20] is given as above 164; in [21], above 128; in [2], above 128; in assay [22] it was 4; in assay [23], above 164; in [24], above 128. For the same molecule, the “fold change (FC)” value was above 128 in assay [25]; above 164 in [7]; 8 in assay [26]; above 128 in assay [10]; 16 in [27]; above 128 in [11]. Moreover, the MIC in assay [1] was 0.1 µg/mL; in [3], below 0.0156 µg/mL; in [4] it was below 0.0015 µg/mL; in assay [5], 0.1 µg/mL; in assay [6], 1 µg/mL; in assay [9], below 0.0156 µg/mL. For the same molecule, the RFU in [8] worked out at 1.22.

`CN1CCCCC1CCn1c2ccccc2c2ccccc21` (racemic): the “fold change (FC)” value in [20] is on record as above 64; in [21], above 128; in assay [24] it was above 128; in assay [26], above 64. The MIC was 0.1 µg/mL in assay [1]; 0.05 µg/mL in [5]; 1 µg/mL in assay [28]; 1 µg/mL in [6]; 1 µg/mL in assay [29]; below 0.0156 µg/mL in assay [9]. For the same molecule, the figures for the MIC in assay [30] and in assay [31] were 12.5 µg/mL and 0.1 µg/mL, respectively. In [8], the RFU is reported as 0.33.

As to `COc1ccc(N(CCC2CCCCN2C)C(C)C)cc1OC` (racemic), the “fold change (FC)” value in assay [20], in assay [22], in [23] and in assay [27] was 4 in each case. For the same molecule, the MIC in assay [1] came out at 0.1 µg/mL; in assay [3], 1 µg/mL; in assay [4], 0.1 µg/mL; in [5], 0.1 µg/mL; in assay [6], 2 µg/mL; in assay [9], 0.25 µg/mL. In addition, in assay [8], the RFU is recorded as 0.84.
